# Experimental data gathered from unrelated publications.
# Lines come from different studies, so protocols differ.
# Observed: microbial growth
SMILES,organism,assay,test system,setting,quantity,value
O=c1oc2ccccc2c(Nc2ccccc2)c1I,Salmonella enterica,broth dilution,TYPHIMURIUM,,MIC90,10 µg/mL
COc1ccc(C=NNC(=O)CSc2nc3c(C)cccc3c(=O)n2-c2ccccc2)cc1OS(C)(=O)=O,Bacillus cereus,well diffusion,,20 µg/mL,inhibition zone,2 mm
CNC(C)C1CCC(N)C(OC2C(N)CC(N)C(OC3OCC(C)(O)C(NC)C3O)C2O)O1 (centres unmarked),Bacillus cereus,broth dilution,,,MIC,2 µg/mL
N#CC(C#N)=C1SC(C(=O)c2ccc(Nc3cnccn3)cc2)=NN1c1ccccc1,Salmonella enterica,broth dilution,ATCC13076 TYPHIMURIUM,,MIC,100 µg/mL
Nc1ccc(S(=O)(=O)Nc2ncccn2)cc1,Salmonella enterica,broth dilution,TYPHIMURIUM,,MIC,94 µg/mL
COc1ccc(N2N=C(C(=O)c3ccc(Nc4cnccn4)cc3)SC2=C(C#N)C#N)cc1,Salmonella enterica,broth dilution,ATCC13076 TYPHIMURIUM,,MIC,6.25 µg/mL
CC1(C)S[C@@H]2[C@H](NC(=O)[C@H](N)c3ccccc3)C(=O)N2[C@H]1C(=O)O,Salmonella enterica,broth dilution,ATCC14028,12 h,MIC,0.25 µg/mL
[H]/N=C(/N)N[C@H]1[C@H](O)[C@@H](O)[C@H](O[C@@H]2O[C@@H](C)[C@](O)(C=O)[C@H]2O[C@@H]2O[C@@H](CO)[C@H](O)[C@@H](O)[C@@H]2NC)[C@@H](N/C(N)=N\[H])[C@@H]1O,Bacillus cereus,broth dilution,ATCC14579,,MIC,15 µg/mL
N#CC(C#N)=C1SC(C(=O)c2ccc(Nc3cnccn3)cc2)=NN1c1ccc([N+](=O)[O-])cc1,Salmonella enterica,broth dilution,ATCC13076 TYPHIMURIUM,,MIC,12.5 µg/mL
O=C1/C(=C/c2ccc3ccccc3c2O)NC(=S)N1c1ccccc1,Bacillus cereus,broth dilution,ATCC14579,,MIC,24 µg/mL
CCCS(=O)(=O)Oc1ccc(C=NNC(=O)CSc2nc3c(C)cccc3c(=O)n2-c2ccccc2)cc1OC,Bacillus cereus,well diffusion,,20 µg/mL,inhibition zone,3 mm
